We go through 13 molecules from ChEMBL document CHEMBL1914416, “Discovery of pyridine-2-ones as novel class of multidrug resistance (MDR) modulators: first structure-activity relationships” (Bioorg Med Chem, 2011).

Structures are written as SMILES.

Data set [1] deals with T1, ATP-dependent translocase ABCB1 (Homo sapiens, UniProt P08183). In words: Reversal of human MDR1-mediated rhodamine 123 uptake in mouse L5178Y cells assessed as fluorescence activity ratio at 10 mM by flow cytometry relative to non p-gp expressing parental cell line. Type of data set: cell-based. Conditions: in the assay text read “10 µM” for “10 mM”. In short, it runs like this:
(§1)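 Mouse T-lymphoma L5178Y parental and retrovirally transfected P-gp-expressing L5178Y mdr cells were grown in McCoy's 5A with 10% heat-inactivated horse serum and 2 mM L-glutamine; the mdr line was precultured with 60 ng/mL colchicine. Cells (2 × 10^6/mL, serum-free) were preincubated with inhibitor 10 min at rt, then given rhodamine 123 for 20 min at 37 °C. They were washed twice and resuspended in PBS. Uptake was read by flow cytometry (1 × 10^4 cells). FAR is the mdr/parental quotient, each corrected by inhibitor-free controls.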

Data set [2] deals with T1, ATP-dependent translocase ABCB1. Briefly: Reversal of human MDR1-mediated rhodamine 123 uptake in mouse L5178Y cells assessed as fluorescence activity ratio at 1 µM by flow cytometry relative to non p-gp expressing parental cell line. (A flow cytometer gives signals particle by particle.)
The subject of data set [3] is L5178Y. Briefly: Cytotoxicity against mouse L5178Y cells at 20 umol by flow cytometric analysis. Type of data set: cell-based.
The target of data set [4] is T1, ATP-dependent translocase ABCB1. Briefly: Reversal of human MDR1-mediated rhodamine 123 uptake in mouse L5178Y cells assessed as fluorescence activity ratio at 20 umol by flow cytometry relative to non p-gp expressing parental cell line. It counts as cell-based. Put shortly:
as §1

T1 sequence (P08183 whole entry): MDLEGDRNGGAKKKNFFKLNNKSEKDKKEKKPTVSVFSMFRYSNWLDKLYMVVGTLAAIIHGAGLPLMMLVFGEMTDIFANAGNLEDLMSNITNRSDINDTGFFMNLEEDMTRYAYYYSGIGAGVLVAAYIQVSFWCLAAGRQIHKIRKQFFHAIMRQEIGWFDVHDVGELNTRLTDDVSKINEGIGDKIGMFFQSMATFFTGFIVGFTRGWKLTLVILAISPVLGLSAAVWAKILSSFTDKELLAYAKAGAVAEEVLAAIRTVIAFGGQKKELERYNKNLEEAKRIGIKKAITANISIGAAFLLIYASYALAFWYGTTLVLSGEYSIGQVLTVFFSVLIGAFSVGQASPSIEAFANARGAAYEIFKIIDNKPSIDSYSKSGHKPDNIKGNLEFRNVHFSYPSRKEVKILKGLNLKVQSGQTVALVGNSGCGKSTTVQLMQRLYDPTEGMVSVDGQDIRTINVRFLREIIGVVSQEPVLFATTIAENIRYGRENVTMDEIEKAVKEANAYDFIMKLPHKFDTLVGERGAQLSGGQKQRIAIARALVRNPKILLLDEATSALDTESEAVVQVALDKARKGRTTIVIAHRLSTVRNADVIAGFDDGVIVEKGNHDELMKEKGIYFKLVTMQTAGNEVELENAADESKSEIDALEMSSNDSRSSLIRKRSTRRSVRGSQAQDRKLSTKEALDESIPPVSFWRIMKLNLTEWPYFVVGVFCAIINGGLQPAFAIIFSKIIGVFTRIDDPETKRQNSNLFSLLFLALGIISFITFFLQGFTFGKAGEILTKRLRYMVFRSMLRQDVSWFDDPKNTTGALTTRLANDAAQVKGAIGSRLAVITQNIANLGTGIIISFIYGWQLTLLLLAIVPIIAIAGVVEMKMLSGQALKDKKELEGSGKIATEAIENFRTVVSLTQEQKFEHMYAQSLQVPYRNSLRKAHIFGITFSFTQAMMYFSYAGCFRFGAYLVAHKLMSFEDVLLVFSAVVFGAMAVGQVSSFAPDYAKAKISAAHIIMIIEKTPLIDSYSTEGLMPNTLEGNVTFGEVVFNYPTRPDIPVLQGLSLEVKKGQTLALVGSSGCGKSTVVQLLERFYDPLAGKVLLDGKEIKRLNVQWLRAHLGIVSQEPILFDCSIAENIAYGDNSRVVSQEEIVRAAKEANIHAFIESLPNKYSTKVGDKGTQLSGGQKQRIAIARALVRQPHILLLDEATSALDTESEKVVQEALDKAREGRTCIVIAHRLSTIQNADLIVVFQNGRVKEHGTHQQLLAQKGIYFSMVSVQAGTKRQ

Turning to `N#Cc1c(Cc2ccccc2)ccn(Cc2ccccc2)c1=O`, the Ratio was found to be 1.63 in data set [1] and 1.06 in data set [2].
As for `COc1ccc(-c2ccn(Cc3ccccc3)c(=O)c2C#N)cc1`, the results for the Ratio in data set [1] and in data set [2] were 1.35 and 1.05, respectively. The Activity entry in data set [3] is reported as “Non-toxic”.
As for `COC(=O)c1c(-c2ccccc2)ccn(Cc2ccccc2)c1=O`, the Ratio in data set [1] was 1.74; in data set [2], 1.06.
`COc1ccccc1-c1ccn(Cc2ccccc2)c(=O)c1C#N`: the Ratio is 2.16 in data set [1], 3.3 in data set [4] and 1.29 in data set [2]. Also, in data set [3], the Activity entry is “Non-toxic”.
As for `COc1ccc(CCN(C)CCCC(C#N)(c2ccc(OC)c(OC)c2)C(C)C)cc1OC` (centres undefined) [VERAPAMIL], the Ratio is given as 2.94 in data set [1] and 0.89 in data set [2].
The corresponding values for `COC(=O)c1c(-c2ccccc2C)ccn(Cc2ccccc2)c1=O` are 1.51 and 1.1.
In the same order, the values of `Cc1ccc(-c2ccn(Cc3ccccc3)c(=O)c2C#N)cc1` are 1.56 and 0.98.
Take `N#Cc1c(-c2ccccc2)ccn(Cc2ccccc2)c1=O`: the Ratio in data set [1] worked out at 1.71; in data set [2], 0.99.
The corresponding values for `COC(=O)c1c(Cc2ccccc2)ccn(Cc2ccccc2)c1=O` are 1.68 and 1.09.
Take `Cc1ccccc1-c1ccn(Cc2ccccc2)c(=O)c1C#N`: the figures for the Ratio in data set [1] and in data set [2] were 1.83 and 1.05, respectively.
Regarding `COC(=O)c1c(-c2ccc(C)cc2)ccn(Cc2ccccc2)c1=O`, the results for the Ratio in data set [1] and in data set [2] were 1.75 and 0.94, respectively.
In the same order, the values of `COC(=O)c1c(-c2ccc(OC)cc2)ccn(Cc2ccccc2)c1=O` are 1.91 and 0.94.
In the same order, the values of `O=C(OCc1ccccc1)c1c(-c2ccccc2)ccn(Cc2ccccc2)c1=O` are 2.59 and 1.22.
